According to PubChem BioAssay AID463145 (The Scripps Research Institute Molecular Screening Center, 2010):
The source made the active and inactive calls.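 The calls were made as follows: active = FXR activation with a fold change above 2; inactive = the rest.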

Each molecule was assayed against Bile acid receptor (Homo sapiens) (UniProt Q96RI1) (assay: FXR activators in GAL4 reporter cells, late-stage follow-up, selectivity assay for RORA inverse agonist project, cell-based, luciferase luminescence, assay provider, powder samples (AID 463145)). Details: HEK293T GAL4-FXR LBD luciferase reporter, 18-24 h; at 10 µM; stronger effect = higher value.
Outline: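 Material: HEK293T GAL4-FXR LBD luciferase reporter cells / Compound dosing: one dose, 10 µM nominal / Timing: 20 h compound treatment / Technique: luciferase luminescence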

Chain of Bile acid receptor (Homo sapiens) (Q96RI1 whole entry, looked up, the tested form may be a part): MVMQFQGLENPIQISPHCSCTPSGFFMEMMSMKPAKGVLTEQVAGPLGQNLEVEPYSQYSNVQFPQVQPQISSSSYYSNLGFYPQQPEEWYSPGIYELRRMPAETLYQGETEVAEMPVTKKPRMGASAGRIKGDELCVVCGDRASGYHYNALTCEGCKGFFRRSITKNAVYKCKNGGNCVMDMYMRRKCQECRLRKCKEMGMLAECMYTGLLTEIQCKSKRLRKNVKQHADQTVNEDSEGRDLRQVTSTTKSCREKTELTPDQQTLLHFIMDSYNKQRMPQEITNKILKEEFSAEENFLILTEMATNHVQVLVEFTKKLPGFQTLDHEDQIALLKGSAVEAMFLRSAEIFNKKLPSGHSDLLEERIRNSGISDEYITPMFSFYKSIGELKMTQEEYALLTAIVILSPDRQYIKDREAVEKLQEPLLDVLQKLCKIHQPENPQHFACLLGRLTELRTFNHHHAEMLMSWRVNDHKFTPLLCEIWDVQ

Row | fold change | Compound
1 | 1.14 (inactive) | O=C(Nc1ccc(C(O)(C(F)(F)F)C(F)(F)F)cc1)c1ccc(Cl)cc1
2 | 1.52 (inactive) | O=C(Nc1ccc(C(O)(C(F)(F)F)C(F)(F)F)cc1)c1ccc(F)cc1F
3 | 0.846 (inactive) | O=C(Nc1ccc(C(O)(C(F)(F)F)C(F)(F)F)cc1)c1ccccc1C(F)(F)F
4 | 1.21 (inactive) | O=S(=O)(Nc1ccc(C(O)(C(F)(F)F)C(F)(F)F)cc1)c1cccs1
5 | 1.07 (inactive) | O=C(Nc1ccc(C(O)(C(F)(F)F)C(F)(F)F)cc1)c1ccc(F)cc1Cl
6 | 1.06 (inactive) | O=C(Nc1ccc(C(O)(C(F)(F)F)C(F)(F)F)cc1)c1c(F)cccc1F
